Most compounds without a hit are left out; they make up all but 4.8% or so of the library.
WT yeast gro inh: growth inhibition of WT strain, primary screen, mitochondrial fusion inhibitor project, WT and mutant strains, chemical genetic; mitochondrial fusion phenotypic screen; inhibition, % at 10 µM; 2.1% of 190,000 active; AID 1362, 2008; in the data active means inhibition above about 58%; tested in S. cerevisiae
Efflux pump inh: inhibitors of Candida efflux pumps in yeast, primary screen, S. cerevisiae, Nile Red, multiplex | inhibition, % at 10 µM | S. cerevisiae Candida pump triplex | AID 485275, 2010 | 0.44% of 330,000 active;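 active means plate passing quality check with inhibition over a set limit, or well fluorescence over plate mean plus 4 SD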;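 further: Nile Red retained in pooled yeast measured as flow cytometry median fluorescence; 0% = buffer negative control and 100% = Enniatin B positive control; higher means more Nile Red kept so more efflux inhibition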
CSC inhib: cancer stem cell viability inhibitors, primary screen, luminescence; inhibition, % at 7.5 µM; AID 2717, 2010; 1.1% of 300,000 active; cancer stem cell-like cells viability; in the data active means inhibition above about 75%; tested in HMLE shEcad cells
T cruzi repl: inhibitors of intracellular T. cruzi growth, primary screen, luminescence, NIH3T3 host cells; T. cruzi beta-gal in NIH3T3, 90 h; inhibition, % (concentration not given with the values); 1.4% of 300,000 active;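 active means mean inhibition across valid replicates above about 55%, limit read from the data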;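 further: signal also drops with host cell toxicity which is not excluded here; 0% = plate median of DMSO wells and 100% = zero luminescence signal; higher percent means less beta-gal luminescence so fewer parasites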
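System: mouse NIH/3T3 fibroblasts infected with β-gal-expressing T. cruzi Tulahuen C4 / Input: NIH/3T3 cells, 5,000 per well / Buffer or medium: Low-serum DMEM with 2% FBS / Probe or stimulus: 5000 reporter trypomastigotes per well / Schedule: ≥90 h infection period, 3 h prior cell attachment / Measured by: GalScreen luminescence, 60 min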
SUMO Mot1 rescue: yeast Mot1-301 growth rescue at high temperature, primary screen, SUMOylation pathway inhibitor project, S. cerevisiae, ATP luminescence, 38.5C; 1% of 320,000 active; growth rescue, % at 18.8 µM; S. cerevisiae Mot1-301 growth rescue; percent above DMSO median, 100 means doubled; AID 2716, 2010;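 active means every valid replicate shows activation above 250% relative to neutral control wells; inactive means the rest, any valid replicate at or below 250%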;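 further: OY570 slx delta 5 strain wells were the positive control but not used for scaling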
Beta apoptosis: inhibitors of cytokine-induced beta cell apoptosis, primary screen, luminescence; 0.8% of 300,000 active; protection from apoptosis, % (test concentration not listed); INS-1E cytokine-induced death, ATP luminescence, 48 h; percent of positive-control rescue, neutral wells zero;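 active means Every replicate reaches about 75%, or at least half do and their mean reaches it too, limit read from the data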;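 further: 0% = cytokine-treated negative control wells and 100% = positive control rescue; higher means more ATP so stronger rescue from cytokine killing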
Active calls of the source: *; ? = inconclusive; . = not tested or not shown.

SMILES	WT yeast gro inh	Efflux pump inh	CSC inhib	T cruzi repl	SUMO Mot1 rescue	Beta apoptosis
Cc1ncc([N+](=O)[O-])n1CC(=O)Nc1cccc(C(F)(F)F)c1	.	-0.1	6.3	-8.9	-0.7	-3.0
CN1CCN(Cc2cccc(Oc3ccc(Cl)cc3)c2)CC1	10.3	-0.6	51.9	74.6*	-12.7	0.4
O=C(Nc1cccc(S(=O)(=O)N2CCOCC2)c1)c1cn(-c2ccccc2)nc1-c1ccc(F)cc1	-22.6	-0.3	22.5	57.2*	-2.9	14.0
CC(C)CCSc1nc(N)c(C#N)cc1C#N	-38.7	0.6	23.7	66.8*	-6.8	12.5
CN1CCN(c2cc(N3CCc4ccccc4C3)c(F)cc2[N+](=O)[O-])CC1	87.3*	-0.3	?	17.2	11.7	22.4
Cc1ccc(C)c(OCCCN2CCNCC2)c1	.	0.2	-8.5	8.5	-24.8	-12.2
CC12CCC(O)CC1=CCC1C2CCC2(C)C1CCC21CCC(=O)O1 (configuration not stated)	74.7*	-0.2	-7.4	8.2	77.5	-0.6
COc1ccc(-n2nnnc2SCC(=O)Nc2cccc(C)n2)cc1OC	-0.4	-0.1	-10.5	0.1	3.4	-6.6
COc1ccc(NS(=O)(=O)c2ccc(O)c(C(=O)OCC(=O)NC(C)C3CC4CCC3C4)c2)cc1 (configuration not stated)	0.5	0.0	.	-3.3	-19.3	.
COC(=O)c1cc(NC(=O)c2c(-c3c(Cl)cccc3Cl)noc2C)ccc1N1CCOCC1	.	-0.2	-8.5	2.0	-3.9	3.1
Fc1ccc(N2CCN(C3=Nc4cccc5cccc3c45)CC2)cc1	59.0*	-0.3	-7.3	64.0*	3.6	9.6
Cc1[nH]c2ccccc2c1N=Nc1ccc(F)cc1	67.8	-0.1	71.5	1.8	93.1	-1.5
O=c1nccc(N/N=C/c2ccccc2O)[nH]1	.	-0.3	8.3	-1.2	-17.3	124.7*
COC(=O)/C=C/c1c(C)[nH]c(=O)[nH]c1=O	.	0.0	-10.8	-7.5	-45.3	-1.7
O=C(Nc1cccnc1)c1cccnc1Cl	-1.3	0.0	1.9	-2.4	339.3*	-3.7
COc1ccc(C(c2c(O)ccc3ccccc23)N2CCOCC2)c(OC)c1 (configuration not stated)	-5.3	0.2	100.8*	47.6	33.5	-16.1
O=C1C2C3C=CC(CO)(O3)C2C(=O)N1c1ccccc1-c1ccccc1 (configuration not stated)	69.4*	0.0	-6.5	.	-19.1	-16.0
CCN(CC)C(=O)C(=O)N/N=C/c1ccc(Br)cc1	8.0	0.1	-6.1	-0.9	-20.7	0.0
CC[C@@H](C)[C@@H](C(=O)N1CCN(C(=O)OC(C)(C)C)CC1)n1cc(CCCN=C(NC(=O)OC(C)(C)C)NC(=O)OC(C)(C)C)nn1	15.1	.	-1.7	3.5	-0.5	-6.4
Cc1nn(C(C)C(=O)NCC2CCCO2)c(=O)c2cc3occc3n12 (configuration not stated)	61.2*	0.1	-9.8	-9.5	-14.6	-14.8
CCCN(C(=O)CSCC(=O)Nc1ccc(OC)cc1)c1c(N)n(Cc2ccccc2)c(=O)[nH]c1=O	.	0.0	-3.4	-1.9	-7.9	.
O=C1NCCN(Cc2ccoc2)C1CC(=O)N(CCO)Cc1ccccc1 (configuration not stated)	-2.1	0.1	-5.4	-2.7	-12.3	.
CNC[C@@H](Cc1ccccc1)NC[C@@H](CC1CCCCC1)NCCCc1ccccc1	.	.	110.6*	41.3	-68.5	109.9*
Cc1ccc(NS(=O)(=O)c2ccc(NC(=O)C(C)Sc3ccc(Cl)cc3)cc2)c(C)c1 (configuration not stated)	32.5	-0.1	76.8*	26.9	7.6	0.5
COc1ccc(CNC(=O)N[C@H](C(=O)O)C(C)C)cc1OC	.	0.0	-10.5	-7.9	37.8	-5.4
SMILES	WT yeast gro inh	Efflux pump inh	CSC inhib	T cruzi repl	SUMO Mot1 rescue	Beta apoptosis
O=C(NCCS(=O)(=O)NC1CCCCC1)c1ccc2c(c1)OCO2	.	0.0	.	-11.8	-10.2	-1.4
CCN(CC)c1ccc2c(C)c(Cl)c(=O)oc2c1	10.6	0.1	-7.2	-8.8	872.8	6.5
Fc1cccc2sc(Nc3nnc(-c4ccco4)o3)nc12	14.0	0.0	23.3	22.9	35.2	27.5
COc1cc(CN2CCCC(CCC(=O)NCc3ccc(C)o3)C2)cc2c1OCO2 (configuration not stated)	7.0	0.0	6.7	68.9*	-2.8	-5.2
COc1ccc(C(=O)CSc2ccc(-c3ccccc3)nn2)cc1	28.5	0.3	-9.0	-0.3	9.1	0.7
COc1ccc(NC(=O)C2Cc3ccccc3O/C2=N\O)cc1 (configuration not stated)	.	-0.1	10.3	-3.7	0.7	1.8
CCN1CCN(c2ccc(NC(=O)c3ccc4c(c3)OCO4)cc2)CC1	64.0*	0.2	-10.1	0.4	-2.1	-20.3
